Key:
[1] = tested on: Enterococcus faecalis; assay: Antibacterial activity against Enterococcus faecalis LMG 16216 assessed as inhibition of bacterial growth incubated for 20 hrs by CLSI based broth microdilution method; format: functional
Procedure, shortened: (§1)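 Broth microdilution in cation-adjusted Mueller-Hinton broth following CLSI guidelines. DMSO stocks were at 10 mM; compounds were twofold serially diluted over 128 to 2 μM. The inoculum was at 5 × 10⁵, prepared from colonies grown 20 h at 37 °C and adjusted to 0.5 McFarland. Plates ran 20 h at 37 °C with OD600 read-out. MIC was the lowest concentration inhibiting visible growth, in triplicate.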

[2] = tested on: DNA; assay: Stabilization of Escherichia coli in G-quadruplex DNA GGG GGA GGA GGA CGG GGG assessed as change in melting temperature at 10 uM incubated for 16 hrs by FRET method; format: nucleic-acid assay; conditions: in the assay text read “by CD melting method” for “by FRET method”
Procedure, shortened: (§2)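 Readout was CD melting, not FRET: 2.5 μM oligonucleotide in 10 mM lithium cacodylate pH 7.4 with KCl set per sequence (initial Tm 60-70 °C). Annealed 95 °C 5 min, cooled to room temperature over 4 h, then ligand 10 μM (4 equiv) equilibrated 16 h at 20 °C. Ellipticity at 260 nm tracked every 0.1 °C, 20-95 °C at 5 °C/min; Tm by van't Hoff two-state fit.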

[3] = tested on: Acinetobacter baumannii; assay: Antimicrobial activity against Acinetobacter baumannii LMG 01041 assessed as inhibition of bacterial growth in presence of D11 incubated for 20 hrs; conditions: LMG 01041, 20 h
[4] = tested on: Salmonella enterica; assay: Antibacterial activity against Salmonella enterica LMG 07233 assessed as inhibition of bacterial growth incubated for 20 hrs by CLSI based broth microdilution method; format: functional; procedure, shortened: as §1
[5] = tested on: Staphylococcus aureus; assay: Antimicrobial activity against Staphylococcus aureus LMG 8224 assessed as inhibition of bacterial growth in presence of D11 incubated for 20 hrs; conditions: LMG 8224, 20 h
[6] = tested on: DNA; assay: Stabilization of Escherichia coli in G-quadruplex DNA GGT GGG GAG GGG TAA GGG G assessed as melting temperature at 10 uM incubated for 16 hrs by […]; format: nucleic-acid assay; procedure, shortened: as §2
[7] = tested on: Bacillus cereus; assay: Antibacterial activity against Bacillus cereus ATCC 10987 assessed as inhibition of bacterial growth incubated for 20 hrs by CLSI based broth microdilution method; format: functional; procedure, shortened: as §1
[8] = tested on: Pseudomonas aeruginosa; assay: Antibacterial activity against Pseudomonas aeruginosa LMG 6395 assessed as inhibition of bacterial growth incubated for 20 hrs by CLSI based broth microdilution method; format: functional; procedure, shortened: as §1
[9] = tested on: Staphylococcus aureus; assay: Antibacterial activity against Staphylococcus aureus LMG 15975 assessed as inhibition of bacterial growth incubated for 20 hrs by CLSI based broth microdilution method; format: functional; procedure, shortened: as §1
[10] = tested on: Escherichia coli; assay: Antibacterial activity against Escherichia coli LMG 8223 assessed as inhibition of bacterial growth incubated for 20 hrs by CLSI based broth microdilution method; format: functional; procedure, shortened: as §1
[11] = tested on: Klebsiella aerogenes; assay: Antibacterial activity against Enterobacter aerogenes LMG 02094 assessed as inhibition of bacterial growth incubated for 20 hrs by CLSI based broth microdilution method; format: functional; procedure, shortened: as §1
[12] = tested on: DNA; assay: Stabilization of Staphylococcus aureus in G Quadruplex DNA GGGGCTAATTGGGGCTGGTGG assessed as change in melting temperature at 10 uM incubated for 16 hrs by […]; format: nucleic-acid assay; procedure, shortened: as §2
[13] = tested on: Staphylococcus epidermidis; assay: Antibacterial activity against Staphylococcus epidermidis Tu3298 assessed as inhibition of bacterial growth incubated for 20 hrs by CLSI based broth microdilution method; format: functional; procedure, shortened: as §1
[14] = tested on: DNA; assay: Stabilization of Escherichia coli in G-quadruplex DNA GGG GCG GGG TGG GTT GG assessed as change in melting temperature at 10 uM incubated for 16 hrs by CD melting method
[15] = tested on: Escherichia coli; assay: Antimicrobial activity against Escherichia coli LMG 8223 assessed as inhibition of bacterial growth in presence of D11 incubated for 20 hrs; conditions: LMG 8223, 20 h
[16] = tested on: Staphylococcus aureus; assay: Antibacterial activity against Staphylococcus aureus LMG 10147 assessed as inhibition of bacterial growth incubated for 20 hrs by CLSI based broth microdilution method; format: functional; procedure, shortened: as §1
[17] = tested on: Bacillus cereus; assay: Antibacterial activity against Bacillus cereus ATCC 10987; format: functional, organism-based; conditions: DDE = dose-dependent effect
Procedure, shortened: (§3)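 Cultures were inoculated at 2% and grown at 37 °C, with OD600 read every 5 min for 8 h. NDI-10 was added at exponential-phase onset (~3 h). Concentrations were 32, 16, 8 and 4 μM for E. coli, and 16, 8, 4 and […] μM for the Gram-positive strains.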

[18] = tested on: Enterococcus faecium; assay: Bacteriostatic activity against Enterococcus faecium LMG 16003 assessed as inhibition of bacterial growth; format: functional
Procedure, shortened: (§4)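 A standard MIC plate (128–2 μM, cMHB, 20 h, 37 °C) was read at OD600. Each well then seeded at 10% a fresh compound-free cMHB plate, grown another 20 h at 37 °C and read at OD600. No growth at the same concentration in both plates counted as bactericidal. Growth above the MIC counted as bacteriostatic. Done in triplicate.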

[19] = tested on: DNA; assay: Stabilization of Staphylococcus aureus in G-quadruplex DNA GGGTTTGGGGCGGCGGTTGG assessed as change in melting temperature at 10 uM incubated for 16 hrs by FRET method; format: nucleic-acid assay; conditions: in the assay text read “by CD melting method” for “by FRET method”
[20] = tested on: Enterococcus faecium; assay: Antibacterial activity against Enterococcus faecium LMG 11423 assessed as inhibition of bacterial growth incubated for 20 hrs by CLSI based broth microdilution method; conditions: LMG 11423, 20 h
[21] = tested on: Enterobacter cloacae; assay: Antimicrobial activity against Enterobacter cloacae LMG 02783 assessed as inhibition of bacterial growth in presence of D11 incubated for 20 hrs; conditions: LMG 02783, 20 h
[22] = tested on: Staphylococcus aureus; assay: Antibacterial activity against Staphylococcus aureus LMG 8224; format: functional, organism-based; conditions: DDE = dose-dependent effect; procedure, shortened: as §3
[23] = tested on: Salmonella enterica; assay: Bacteriostatic activity against Salmonella enterica LMG 07233 assessed as inhibition of bacterial growth; format: functional; procedure, shortened: as §4
[24] = tested on: Enterococcus faecalis; assay: Antimicrobial activity against Enterococcus faecalis V583 assessed as inhibition of bacterial growth in presence of D11 incubated for 20 hrs; conditions: V583, 20 h
[25] = tested on: Pseudomonas aeruginosa; assay: Antimicrobial activity against Pseudomonas aeruginosa LMG 6395 assessed as inhibition of bacterial growth in presence of D11 incubated for 20 hrs; conditions: LMG 6395, 20 h
[26] = tested on: Pseudomonas aeruginosa; assay: Bactericidal activity against Pseudomonas aeruginosa LMG 6395 assessed as inhibition of bacterial growth; format: functional; procedure, shortened: as §4
[27] = tested on: Acinetobacter baumannii; assay: Antibacterial activity against Acinetobacter baumannii LMG 01041 assessed as inhibition of bacterial growth incubated for 20 hrs by CLSI based broth microdilution method; format: functional; procedure, shortened: as §1
[28] = tested on: Enterococcus faecium; assay: Antibacterial activity against Enterococcus faecium LMG 16003 assessed as inhibition of bacterial growth incubated for 20 hrs by CLSI based broth microdilution method; format: functional; procedure, shortened: as §1
[29] = tested on: Escherichia coli; assay: Bactericidal against Escherichia coli LMG 8223 assessed as inhibition of bacterial growth; format: functional; procedure, shortened: as §4

## CN(C)CCCn1c(=O)c2ccc3c(=O)n(CCCN(C)C)c(=O)c4c5[nH]c6ccccc6[nH]c5c(c1=O)c2c34.O=C(O)C(F)(F)F.O=C(O)C(F)(F)F
[1]
  MIC: 4 µM
[2]
  ΔTm: > 24.8 °C
[3]
  MIC: 8 µM
[4]
  MIC: 64 µM
[5]
  MIC: 16 µM
[6]
  Tm: 91 °C
[7]
  MIC: 8 µM
[8]
  MIC: 128 µM
[9]
  MIC: 16 µM
[10]
  MIC: 16 µM
[11]
  MIC: 32 µM
[12]
  ΔTm: 27.3 °C
[13]
  MIC: 16 µM
[14]
  ΔTm: 18.8 °C
[15]
  MIC: < 0.5 µM
[16]
  MIC: 16 µM
[17]
  Activity: Dde
[18]
  MIC: 32 µM
[19]
  ΔTm: > 35.6 °C
[20]
  MIC: 4 µM
[21]
  MIC: 8 µM
[22]
  Activity: Dde
[23]
  MIC: 128 µM
[24]
  MIC: 4 µM
[25]
  MIC: 4 µM
[26]
  MIC: 128 µM
[27]
  MIC: 64 µM
[28]
  MIC: 4 µM
[29]
  MIC: 16 µM
